# Results from article PMC5924903 (Proceedings of the National Academy of Sciences of the …, 2018).
# Peptide text beside a SMILES is read from it.
# System: HsNAA10
# Assay: Nt acetyltransferase inhibitor assay
# Assay type: biochemical
# Settings: Ki panel of human NATs
# Outline: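 In vitro Nt-acetylation assay on purified human NAT enzymes. IC50 values were determined for NAA80. Ki values for the bisubstrate inhibitor were determined across a panel of human NATs. Each reaction was run at least three times, in triplicate. Errors are given as SD.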
compound,measurement,value
CC[C@H](C)[C@H](NC(=O)[C@H](CC(=O)O)NC(=O)[C@H](CC(=O)O)NC(=O)[C@H](CC(=O)O)NC(=O)CSCCNC(=O)CCNC(=O)[C@H](O)C(C)(C)COP(=O)(O)OP(=O)(O)OC[C@H]1O[C@@H](n2cnc3c(N)ncnc32)[C@H](O)[C@@H]1OP(=O)(O)O)C(N)=O [CoA-Ac-DDDI-NH2] (HELM PEPTIDE1{[CC(C)(COP(=O)(O)OP(=O)(O)OC[C@H]1O[C@@H](n2cnc3c(N)ncnc32)[C@H](O)[C@@H]1OP(=O)(O)O)[C@@H](O)C(=O)[*:2]].[bAla].[O=C(CSCCN[*:1])[*:2]].D.D.D.I.[am]}$$$$V2.0),Fold reduced potency for NAA10 compared with NAA80,88 fold
